Type in all cases: functional
For assay [1], the system named is 786-0. Briefly: Growth inhibition of human 786-0 cells after 48 hrs by sulforhodamine B assay. The settings on record: 786-0, 48 h. The gist of the method:
(§1)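 NCI 60-cell-line five-dose screen at 0.01, 0.1, 1, 10 and 100 µM final. Cells were plated at 5,000–40,000/well and grown 24 h at 37 °C, 5% CO2, then exposed to drug continuously for 48 h. Adherent cells were fixed with cold TCA (10% final) and stained with SRB; absorbance read at 515 nm. GI50 is the concentration where [(Ti-Tz)/(C-Tz)]×100 = 50, with Tz plates fixed at drug addition.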
In general terms: Sulforhodamine B stains cellular protein and so reports cell mass.

A further assay relates to OVCAR-3. Briefly: Growth inhibition of human OVCAR3 cells assessed as cell growth at 10 '-5 M after 48 hrs by sulforhodamine B assay. The settings on record: OVCAR-3, 48 h, read-out: Activity.
The test system of assay [2] is SNB-75. The assay can be described thus: Growth inhibition of human SNB75 cells assessed as cell growth at 10 '-6 M after 48 hrs by sulforhodamine B assay. The settings on record: SNB-75, 48 h, read-out: Activity.
In another assay the test system is HL-60(TB). The assay can be described thus: Growth inhibition of human HL-60(TB) cells assessed as cell growth at 10 '-7 M after 48 hrs by sulforhodamine B assay. The note with it: HL-60, 48 h, read-out: Activity. A digest of the protocol: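 Five-dose NCI protocol with final concentrations of 0.01–100 µM and drug diluted from a DMSO stock (400× the top concentration) in medium with gentamicin. Cells were pre-incubated 24 h, then exposed 48 h at 37 °C. Suspension cells were fixed with 16% final TCA, SRB-stained and read at 515 nm. Percentage growth at each level was [(Ti−Tz)/(C−Tz)]×100, or [(Ti−Tz)/Tz]×100 when Ti < Tz.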

The next assay has as its system SK-MEL-28. Briefly: Growth inhibition of human SK-MEL-28 cells assessed as cell growth at 10 '-5 M after 48 hrs by sulforhodamine B assay. The note with it: SK-MEL-28, 48 h, read-out: Activity.
Assay [3] is described as follows: Growth inhibition of human Hs 578T cells assessed as cell growth at 10 '-7 M after 48 hrs by sulforhodamine B assay. The settings on record: read-out: Activity.
In assay [4] the test system is 786-0. Briefly: Growth inhibition of human 786-0 cells assessed as cell growth at 10 '-6 M after 48 hrs by sulforhodamine B assay. The note with it: 786-0, 48 h, read-out: Activity. A digest of the protocol: (§2)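 Percent growth at each of the five concentrations of the 48 h continuous-exposure NCI SRB screen. Drug stocks were in DMSO at 400× the top final concentration and diluted in medium with gentamicin. Growth was calculated as [(Ti-Tz)/(C-Tz)]×100 when Ti ≥ Tz, or [(Ti-Tz)/Tz]×100 when Ti < Tz. Tz plates were fixed at drug addition; untreated wells served as control. Absorbance was read at 515 nm.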

For assay [5], the system named is CAKI-1. Briefly: Growth inhibition of human CAKI-1 cells assessed as cell growth at 10 '-6 M after 48 hrs by sulforhodamine B assay. The note with it: CAKI-1, 48 h, read-out: Activity. The gist of the method: as §2
Assay [6] has as its system SNB-75. Briefly: Growth inhibition of human SNB75 cells assessed as cell growth at 10 '-8 M after 48 hrs by sulforhodamine B assay. The settings on record: SNB-75, 48 h, read-out: Activity.
For the next assay, the system named is MOLT-4. Briefly: Growth inhibition of human MOLT4 cells assessed as cell growth at 10 '-7 M after 48 hrs by sulforhodamine B assay. The settings on record: MOLT-4, 48 h, read-out: Activity.
The next assay concerns U-251. Briefly: Growth inhibition of human U251 cells assessed as cell growth at 10 '-6 M after 48 hrs by sulforhodamine B assay. The settings on record: U-251, 48 h, read-out: Activity.
A further assay deals with M14. Briefly: Growth inhibition of human M14 cells assessed as cell growth at 10 '-7 M after 48 hrs by sulforhodamine B assay. The settings on record: M14, 48 h, read-out: Activity.
A further assay concerns OVCAR-5. Briefly: Growth inhibition of human OVCAR5 cells after 48 hrs by sulforhodamine B assay. The note with it: OVCAR-5, 48 h.
Another assay concerns MDA-MB-435. The assay can be described thus: Growth inhibition of human MDA-MB-435 cells assessed as cell growth at 10 '-7 M after 48 hrs by sulforhodamine B assay. The settings on record: MDA-MB-435, 48 h, read-out: Activity.
For a further assay, the system named is OVCAR-4. Briefly: Growth inhibition of human OVCAR4 cells assessed as cell growth at 10 '-5 M after 48 hrs by sulforhodamine B assay. The settings on record: OVCAR-4, 48 h, read-out: Activity.
A further assay concerns ACHN. The assay can be described thus: Growth inhibition of human ACHN cells after 48 hrs by sulforhodamine B assay. A digest of the protocol:
as §1

The test system of another assay is MDA-MB-231. Briefly: Growth inhibition of human MDA-MB-231 cells assessed as cell growth at 10 '-6 M after 48 hrs by sulforhodamine B assay. The settings on record: MDA-MB-231, 48 h, read-out: Activity.
Another assay deals with SF-539. The assay can be described thus: Growth inhibition of human SF539 cells assessed as cell growth at 10 '-7 M after 48 hrs by sulforhodamine B assay. The settings on record: SF-539, 48 h, read-out: Activity.
Assay [7] deals with CAKI-1. Briefly: Growth inhibition of human CAKI-1 cells after 48 hrs by sulforhodamine B assay. The note with it: CAKI-1, 48 h. A digest of the protocol:
as §1

A further assay deals with A498. The assay can be described thus: Growth inhibition of human A498 cells assessed as cell growth at 10 '-7 M after 48 hrs by sulforhodamine B assay. The note with it: A498, 48 h, read-out: Activity. The gist of the method:
as §2

Assay [8] deals with 786-0. Briefly: Growth inhibition of human 786-0 cells assessed as cell growth at 10 '-4 M after 48 hrs by sulforhodamine B assay. The note with it: 786-0, 48 h, read-out: Activity. The gist of the method:
as §2

A further assay concerns BT-549. Briefly: Growth inhibition of human BT549 cells assessed as cell growth at 10 '-8 M after 48 hrs by sulforhodamine B assay. The note with it: BT-549, 48 h, read-out: Activity. The gist of the method:
as §2

The next assay concerns NCI-H522. The assay can be described thus: Growth inhibition of human NCI-H522 cells assessed as cell growth at 10 '-5 M after 48 hrs by sulforhodamine B assay. The settings on record: NCI-H522, 48 h, read-out: Activity.
The nature of assay [9]: Growth inhibition of human Hs 578T cells assessed as cell growth at 10 '-8 M after 48 hrs by sulforhodamine B assay. The note with it: read-out: Activity.
In the next assay the test system is MCF7. The assay can be described thus: Growth inhibition of human MCF7 cells assessed as cell growth at 10 '-4 M after 48 hrs by sulforhodamine B assay. The settings on record: MCF7, 48 h, read-out: Activity.
The subject of a further assay is UACC-257. Briefly: Growth inhibition of human UACC257 cells assessed as cell growth at 10 '-5 M after 48 hrs by sulforhodamine B assay. The settings on record: UACC-257, 48 h, read-out: Activity.
The test system of another assay is HOP-62. Briefly: Growth inhibition of human HOP62 cells assessed as cell growth at 10 '-8 M after 48 hrs by sulforhodamine B assay. The note with it: HOP-62, 48 h, read-out: Activity.
A further assay relates to RPMI-8226. Briefly: Growth inhibition of human RPMI8226 cells assessed as cell growth at 10 '-6 M after 48 hrs by sulforhodamine B assay. The note with it: RPMI-8226, 48 h, read-out: Activity.
Another assay deals with SR. The assay can be described thus: Growth inhibition of human SR cells assessed as growth inhibition at 10 uM after 48 hrs by sulforhodamine B assay. The note with it: read-out: GI.
Setting [10] is: read-out: LD50 (the source's name).

As usually defined, the GI50 is the concentration at which growth is held to half of that of the control. A low value points to more potent growth inhibition.

The structures appear in SMILES notation.

On to `Cc1nn(-c2ccc(Cl)cc2)c(=O)n1CCN1CCOCC1`, for which the GI50 in the assay with 786-0 [1] is 5750 nM. Further, the CC50 in the assay on 786-0 [1] (read-out: pLC50 (the source's name) (converted)) is greater than 100000 nM. For the same compound, in the assay with 786-0 [1] (read-out: pTGI), the TGI was greater than 100000 nM.
Consider `Cc1cc(=O)oc2cc(OCCn3c(C)nn(-c4ccc(Cl)cc4)c3=O)ccc12`, for which the growth at 10 µM in the assay on OVCAR-3 is 7%; in the assay with SK-MEL-28, 33%; in the assay with OVCAR-4 it was -1%; with NCI-H522, 24%; with UACC-257 it was 40%. The growth at 1 µM with SNB-75 [2] was 74%; with 786-0 [4], 97%; in the assay on CAKI-1 [5], 68%; in the assay with U-251, 87%; with MDA-MB-231, 66%; in the assay on RPMI-8226, 95%. The growth at 0.1 µM stood at 104% in the assay on HL-60(TB); 83% in assay [3]; 109% in the assay with MOLT-4; 101% in the assay with M14; 94% in the assay with MDA-MB-435; 103% in the assay on SF-539. Besides, in the assay on A498, the growth at 0.1 µM was found to be 76%. For the same compound, the growth at 0.01 µM in the assay on SNB-75 [6] stood at 88%; in the assay with BT-549, 105%; in assay [9] it was 88%; in the assay on HOP-62 it was 101%. Besides, the GI50 turned out to be 2190 nM with OVCAR-5, 5590 nM with ACHN and 1000 nM in the assay with CAKI-1 [7]. Further, the TGI in the assay on OVCAR-5, in the assay on ACHN and in the assay with CAKI-1 [7] was greater than 1000 nM each time. For the same compound, the CC50 in the assay with OVCAR-5 (setting [10]), in the assay with ACHN (setting [10]) and in the assay on CAKI-1 [7] (setting [10]) was greater than 1000 nM in each case. For the same compound, the growth at 100 µM is 15% in the assay on 786-0 [8] and 21% in the assay with MCF7. The inhibition of growth at 10 µM with SR was 78.8%.

The record behind these values is ChEMBL document CHEMBL2346664, “Synthesis, characterization and in vitro anticancer evaluation of novel 1,2,4-triazolin-3-one derivatives” (2013).
